Source: ChEMBL document CHEMBL4257555, “Small molecule cores demonstrate non-competitive inhibition of lactate dehydrogenase” (Medchemcomm, 2018)

Experiments:
[1] = target: T1, L-lactate dehydrogenase B chain (Sus scrofa, UniProt P00336); experiment: Inhibition of porcine heart LDH using pyruvate as substrate and NADH as cofactor measured after 2 hrs by stopped-flow spectrometric method
Procedure, shortened: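 Stopped-flow assay of pig heart LDH (5 nN) with 100 μM NADH and 300 μM pyruvate in 100 mM sodium phosphate pH 7.2 at 37 °C, after 2 h inhibitor preincubation at 4 °C. A340 initial rates averaged over five shots and normalised to uninhibited activity. EC50 from a four-parameter fit with min, max, EC50 and Hill coefficient refined.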

[2] = target: T1, L-lactate dehydrogenase B chain; experiment: Non-competitive inhibition of porcine heart LDH using varying levels of pyruvate as substrate and NADH as cofactor measured after 2 hrs by double reciprocal lineweaver-burk plot analysis

T1 sequence (P00336 whole entry): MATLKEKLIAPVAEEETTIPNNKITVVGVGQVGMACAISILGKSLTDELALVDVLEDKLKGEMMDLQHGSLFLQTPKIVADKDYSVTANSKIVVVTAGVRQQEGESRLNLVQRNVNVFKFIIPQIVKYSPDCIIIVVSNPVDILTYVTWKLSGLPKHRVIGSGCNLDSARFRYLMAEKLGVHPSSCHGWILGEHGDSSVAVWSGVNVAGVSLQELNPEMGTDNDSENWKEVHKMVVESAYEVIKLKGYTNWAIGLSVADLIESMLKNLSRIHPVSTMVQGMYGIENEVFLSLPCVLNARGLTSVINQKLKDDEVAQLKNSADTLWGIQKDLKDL

EC50 [1] [µM]	Ki [2] [µM]	SMILES
712	355	NC(=O)c1cc(O)cc(O)c1
78	498	CC(=O)Nc1cccc(O)c1 [METACETAMOL]
